Test results from paper PMC3749563 (British Journal of Cancer, 2013).

Key:
[1] = Dose-limiting toxicities and recommended phase II dose; format: in vivo, human; conditions: cediranib daily, in combination with RO4929097; highest dose level completed
[2] = test system: circulating VEGF-A, VEGF-C, SDF-1; experiment: Circulating biomarker evaluation; format: in vivo, human; conditions: after dosing with cediranib (with RO4929097), cycle 1
Summary of the method: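 Patients with advanced solid tumours. Blood was drawn before dosing on cycle 1 day 1, cycle 1 day 22 and cycle 2 day 1. Plasma VEGF-A, VEGF-B, VEGF-C, bFGF, SDF-1-alpha, IL-6 and IL-8 were measured by commercial ELISA kits following the manufacturer's protocol. Samples were run in duplicate, with a triplicate if values differed by more than 15%. Results were discarded unless at least two agreed within 15%.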

[3] = test system: VEGF receptors (VEGFR-1, VEGFR-2 and VEGFR-3), and c-Kit; conditions: ref Wedge et al, 2005; cited from earlier work
[4] = single agent, 3 consecutive days per week schedule; ref Tolcher et al, 2012; cited from earlier work
[5] = test system: α1-acid glycoprotein and albumin; conditions: ref Wu et al, 2012; cited from earlier work
γ-secretase = conditions: ref Luistro et al, 2009; cited from earlier work

| SMILES | Recommended phase II dose (RP2D) [1] [mg] | Change of circulating SDF-1 [2] | Change of circulating VEGF-A [2] | Change of circulating VEGF-C [2] | Inhibition of VEGF signalling [3] | Daily dose at which reversible CYP3A4 autoinduction was detected [4] | Plasma protein binding [5] | γ-Secretase inhibition (γ-secretase) |
| --- | --- | --- | --- | --- | --- | --- | --- | --- |
| COc1cc2c(Oc3ccc4[nH]c(C)cc4c3F)ncnc2cc1OCCCN1CCCC1 [cediranib] | 30 | Increases | Increases | Increases | highly potent inhibitor |  |  |  |
| CC(C)(C(=O)NCC(F)(F)C(F)(F)F)C(=O)N[C@@H]1C(=O)Nc2ccccc2-c2ccccc21 [RO4929097] |  |  |  |  |  | above 24 mg | highly bound | potent and selective |
